pIC50: −log10 of the molar value. In brackets after ≈: the same amount, converted by molar mass. Blank lines part the entries; values can stand above or below the compound they belong to. Activity calls are given as the source filed them. No cut-off for these calls is given here.
Columns and labels:
[1] = Fraction unbound in human plasma at 10 uM by equilibrium dialysis method; type: ADME, cell-free
[2] = Inhibition of CK2 in mouse L-Wnt3a cells assessed as suppression of Wnt3a-mediated L S/L Super TOPFlash reporter gene transcription after 24 hrs; settings: L Wnt-3A
[3] = Intrinsic clearance in human liver microsomes; type: ADME; settings: read-out: CLH
[4] = Intrinsic clearance in rat hepatocyte assessed per 10^6 cells; type: ADME, cell-based; settings: hepatocytes, read-out: CLH
[5] = Aqueous solubility of the compound in phosphate buffer at pH 7.4 incubated for 24 hrs by LC/MS/MS method; type: physicochemical
Casein kinase II = Casein kinase II (Homo sapiens, UniProt P19784+P67870+P68400); test: Inhibition of CK2 in human DLD1 HA-myr-AKT1 cells assessed as suppression of AKTser129 phosphorylation after 3 to 24 hrs by Western blot analysis
Sequence of Casein kinase II (P67870 whole entry): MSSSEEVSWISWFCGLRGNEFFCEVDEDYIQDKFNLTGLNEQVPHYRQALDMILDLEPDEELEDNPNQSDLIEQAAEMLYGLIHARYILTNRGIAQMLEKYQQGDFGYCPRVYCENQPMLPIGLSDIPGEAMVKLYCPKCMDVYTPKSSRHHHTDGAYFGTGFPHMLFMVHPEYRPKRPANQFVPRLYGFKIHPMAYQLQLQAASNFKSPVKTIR
Sequence of Casein kinase II (P68400 whole entry): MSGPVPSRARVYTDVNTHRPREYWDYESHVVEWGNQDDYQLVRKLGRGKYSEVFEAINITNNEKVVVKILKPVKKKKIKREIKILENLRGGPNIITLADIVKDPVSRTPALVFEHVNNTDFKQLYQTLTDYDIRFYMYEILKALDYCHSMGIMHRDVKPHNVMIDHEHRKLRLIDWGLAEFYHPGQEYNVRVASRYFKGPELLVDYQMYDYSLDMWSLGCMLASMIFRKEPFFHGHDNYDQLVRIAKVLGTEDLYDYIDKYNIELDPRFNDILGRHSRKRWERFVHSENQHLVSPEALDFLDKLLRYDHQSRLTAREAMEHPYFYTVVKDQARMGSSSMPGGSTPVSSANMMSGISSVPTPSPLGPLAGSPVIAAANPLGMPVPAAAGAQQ
Sequence of Casein kinase II (P19784 whole entry): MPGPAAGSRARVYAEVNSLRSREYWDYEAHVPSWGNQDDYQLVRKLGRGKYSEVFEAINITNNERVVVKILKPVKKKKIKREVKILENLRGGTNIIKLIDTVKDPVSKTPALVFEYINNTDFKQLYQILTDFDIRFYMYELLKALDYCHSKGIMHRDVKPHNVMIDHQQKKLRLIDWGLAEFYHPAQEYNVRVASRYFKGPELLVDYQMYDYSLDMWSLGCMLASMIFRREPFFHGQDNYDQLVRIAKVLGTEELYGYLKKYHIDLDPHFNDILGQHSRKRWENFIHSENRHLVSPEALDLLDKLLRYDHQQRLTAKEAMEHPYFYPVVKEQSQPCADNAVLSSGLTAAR

[6] = target: Casein kinase II subunit alpha (Homo sapiens, UniProt P68400); test: Inhibition of full length N-terminal 6xHis-tagged recombinant human CK2alpha expressed in fall armyworm Sf21 cells using BODIPY-FL-RRRDDDSDDD-CONH2 as substrate after 90 mins by mobility shift assay
Sequence of Casein kinase II subunit alpha (P68400 whole entry): as the sequence (P68400 whole entry) above

SW-620 = test: Antitumor activity against human SW620 cells harboring APC mutation xenografted in ip dosed Ncr nu/nu mouse administered as bolus dose for once in every week for 3 weeks; type: functional, organism-based
[7] = target: Homeodomain-interacting protein kinase 4 (Homo sapiens) (UniProt Q8NE63); test: Inhibition of Hipk4 (unknown origin) at 0.1 uM by quantitative PCR
Outline: (§1)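 Single-concentration screen at 0.1 μM, run as part of a selectivity panel of 402 kinases.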

L-Wnt3a = test: Inhibition of CK2 in mouse L-Wnt3a cells assessed as depletion of active form of beta-catenin after 1 hr by Western blot method; type: cell-based
Mus musculus [8] = test: In vivo inhibition of Wnt-associated Tcf4-luciferase gene transcription in human DLD1 cells xenografted in Ncr nu/nu mouse at 10 mg/kg, iv measured at 8 hrs; type: functional; settings: DLD-1, iv
Mus musculus [9] = test: In vivo inhibition of active beta-catenin phosphorylation at Ser37 or Thr41 in human SW620 cells xenografted in iv dosed Ncr nu/nu mouse after 48 hrs by Western blot analysis; type: functional, organism-based; settings: SW-620
Outline: (§2)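 SW620 (APC mutant) xenograft mice dosed IV at 10 or 30 mg/kg; pAKT S129 and active β-catenin measured by Western blot of tumor lysates, one lane per vehicle- or compound-treated animal.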

[10] = target: Death-associated protein kinase 2 (Homo sapiens) (UniProt Q9UIK4); test: Inhibition of Dapk2 (unknown origin) at 0.1 uM by quantitative PCR; outline: as §1
Sequence of Death-associated protein kinase 2 (Homo sapiens) (Q9UIK4 whole entry, looked up): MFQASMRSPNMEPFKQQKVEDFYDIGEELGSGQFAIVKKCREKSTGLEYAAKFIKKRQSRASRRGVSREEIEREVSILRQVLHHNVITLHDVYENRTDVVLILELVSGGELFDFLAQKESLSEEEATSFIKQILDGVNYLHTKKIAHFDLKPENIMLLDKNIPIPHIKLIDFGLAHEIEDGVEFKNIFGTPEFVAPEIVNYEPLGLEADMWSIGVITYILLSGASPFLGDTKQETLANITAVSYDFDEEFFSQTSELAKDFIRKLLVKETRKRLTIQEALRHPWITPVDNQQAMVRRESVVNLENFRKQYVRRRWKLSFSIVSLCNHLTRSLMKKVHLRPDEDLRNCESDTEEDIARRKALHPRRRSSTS

[11] = Antitumor activity against human HCT116 cells harboring beta-catenin mutation xenografted in Ncr nu/nu mouse at 30 mg/kg, ip administered as bolus dose for once in every week for 3 weeks; type: functional; settings: HCT-116, ip, 504 h, read-out: TGI
Outline: (§3)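 Mouse xenografts (HCT-116 β-catenin mutant; SW620 APC mutant) dosed at 30 mg/kg weekly for 3 cycles; efficacy expressed as % tumor growth inhibition.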

[12] = target: Voltage-gated inwardly rectifying potassium channel KCNH2 (Homo sapiens, UniProt Q12809); test: Inhibition of human ERG expressed in CHO cells by patch clamp assay; type: cell-based
Mus musculus [13] = test: In vivo inhibition of AKT phosphorylation at S129 in human DLD1 cells xenografted in Ncr nu/nu mouse at 10 mg/kg, iv measured up to 24 hrs; type: functional, organism-based; settings: DLD-1
Outline: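 DLD-1 TOPflash xenograft mice given a single 10 mg/kg IV dose; tumor AKT Ser129 phosphorylation assessed out to 24 h.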

[14] = Antitumor activity against human SW620 cells harboring APC mutation xenografted in Ncr nu/nu mouse at 30 mg/kg, ip administered as bolus dose for once in every week for 3 weeks; type: functional; settings: SW-620, ip, 504 h, read-out: TGI; outline: as §3
[15] = Antiproliferative activity against human […] cells after 72 hrs by alamar blue assay; type: functional; settings: HCT-116, 72 h
Mus musculus [16] = test: Toxicity in Ncr nu/nu mouse xenografted with human SW620 cells harboring APC mutation assessed as reduction in body weight at 30 mg/kg, ip measured on day 25; type: organism-based, SW-620; design: scale not given: the % may be the effect or the level left; settings: in vivo
Outline: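 SW620 (APC mutant) xenograft mice dosed weekly for 3 cycles; body weight change in treated animals recorded on day 25 as mean % change.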

[17] = target: Dual specificity tyrosine-phosphorylation-regulated kinase 3 (Homo sapiens) (UniProt O43781); test: Inhibition of Dyrk3 (unknown origin) at 0.1 uM by quantitative PCR; outline: as §1
Sequence of Dual specificity tyrosine-phosphorylation-regulated kinase 3 (Homo sapiens) (O43781 whole entry): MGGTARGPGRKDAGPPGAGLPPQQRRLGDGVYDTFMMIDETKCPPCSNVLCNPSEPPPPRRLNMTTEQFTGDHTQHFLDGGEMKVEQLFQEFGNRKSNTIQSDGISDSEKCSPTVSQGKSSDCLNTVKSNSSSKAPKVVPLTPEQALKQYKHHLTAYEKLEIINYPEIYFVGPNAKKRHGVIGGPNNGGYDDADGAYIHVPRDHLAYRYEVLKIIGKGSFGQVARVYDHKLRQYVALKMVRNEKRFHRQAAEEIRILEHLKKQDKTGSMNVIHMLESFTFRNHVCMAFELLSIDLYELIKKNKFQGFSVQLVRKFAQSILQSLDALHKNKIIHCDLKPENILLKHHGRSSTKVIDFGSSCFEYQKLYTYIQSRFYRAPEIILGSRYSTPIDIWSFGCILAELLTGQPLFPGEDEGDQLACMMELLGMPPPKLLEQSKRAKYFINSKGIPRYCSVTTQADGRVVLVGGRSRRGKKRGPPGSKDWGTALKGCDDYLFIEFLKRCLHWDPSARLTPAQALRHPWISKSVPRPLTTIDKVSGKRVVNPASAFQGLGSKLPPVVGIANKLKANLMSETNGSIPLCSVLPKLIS

[18] = target: Homeodomain-interacting protein kinase 3 (Homo sapiens) (UniProt Q9H422); test: Inhibition of Hipk3 (unknown origin) at 0.1 uM by quantitative PCR; outline: as §1
Sequence of Homeodomain-interacting protein kinase 3 (Homo sapiens) (Q9H422 whole entry, looked up): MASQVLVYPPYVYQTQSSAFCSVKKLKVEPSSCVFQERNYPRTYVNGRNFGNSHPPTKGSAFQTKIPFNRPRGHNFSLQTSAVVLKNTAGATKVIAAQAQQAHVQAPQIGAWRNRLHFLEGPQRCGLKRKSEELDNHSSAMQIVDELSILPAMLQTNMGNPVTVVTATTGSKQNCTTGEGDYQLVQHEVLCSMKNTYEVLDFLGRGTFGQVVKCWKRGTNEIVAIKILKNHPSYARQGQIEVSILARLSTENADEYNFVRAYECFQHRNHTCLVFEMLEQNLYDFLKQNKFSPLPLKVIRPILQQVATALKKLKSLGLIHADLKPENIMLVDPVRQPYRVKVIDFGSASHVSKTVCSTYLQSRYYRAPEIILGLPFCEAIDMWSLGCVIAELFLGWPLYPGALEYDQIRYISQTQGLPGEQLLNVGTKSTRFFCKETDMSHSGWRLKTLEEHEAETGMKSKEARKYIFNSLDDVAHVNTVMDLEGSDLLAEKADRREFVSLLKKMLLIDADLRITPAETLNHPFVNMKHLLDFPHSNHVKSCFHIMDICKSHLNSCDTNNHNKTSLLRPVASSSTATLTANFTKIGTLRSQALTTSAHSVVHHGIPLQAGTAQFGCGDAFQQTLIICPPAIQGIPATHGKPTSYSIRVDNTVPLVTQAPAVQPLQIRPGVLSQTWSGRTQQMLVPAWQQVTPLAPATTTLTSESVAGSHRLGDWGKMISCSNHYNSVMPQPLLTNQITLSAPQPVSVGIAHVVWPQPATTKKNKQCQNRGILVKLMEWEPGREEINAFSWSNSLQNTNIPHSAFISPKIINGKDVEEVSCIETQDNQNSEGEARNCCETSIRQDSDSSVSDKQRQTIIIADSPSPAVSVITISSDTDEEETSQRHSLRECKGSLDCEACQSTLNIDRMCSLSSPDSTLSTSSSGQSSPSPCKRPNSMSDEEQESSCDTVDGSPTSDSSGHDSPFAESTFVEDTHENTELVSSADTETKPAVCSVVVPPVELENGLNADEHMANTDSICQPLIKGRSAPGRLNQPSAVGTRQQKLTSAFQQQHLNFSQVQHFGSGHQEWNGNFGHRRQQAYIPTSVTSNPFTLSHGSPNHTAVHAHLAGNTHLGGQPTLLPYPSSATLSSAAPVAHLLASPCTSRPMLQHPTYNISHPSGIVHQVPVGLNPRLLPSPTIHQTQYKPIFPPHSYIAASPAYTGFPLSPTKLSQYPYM

[19] = target: Homeodomain-interacting protein kinase 1 (Homo sapiens) (UniProt Q86Z02); test: Inhibition of Hipk1 (unknown origin) at 0.1 uM by quantitative PCR; outline: as §1
[20] = target: Dual specificity tyrosine-phosphorylation-regulated kinase 1A (Homo sapiens) (UniProt Q13627); test: Inhibition of Dyrk1a (unknown origin) at 0.1 uM by quantitative PCR; outline: as §1
[21] = target: Dual specificity tyrosine-phosphorylation-regulated kinase 4 (Homo sapiens) (UniProt Q9NR20); test: Inhibition of Dyrk4 (unknown origin) at 0.1 uM by quantitative PCR; outline: as §1
Sequence of Dual specificity tyrosine-phosphorylation-regulated kinase 4 (Homo sapiens) (Q9NR20 whole entry): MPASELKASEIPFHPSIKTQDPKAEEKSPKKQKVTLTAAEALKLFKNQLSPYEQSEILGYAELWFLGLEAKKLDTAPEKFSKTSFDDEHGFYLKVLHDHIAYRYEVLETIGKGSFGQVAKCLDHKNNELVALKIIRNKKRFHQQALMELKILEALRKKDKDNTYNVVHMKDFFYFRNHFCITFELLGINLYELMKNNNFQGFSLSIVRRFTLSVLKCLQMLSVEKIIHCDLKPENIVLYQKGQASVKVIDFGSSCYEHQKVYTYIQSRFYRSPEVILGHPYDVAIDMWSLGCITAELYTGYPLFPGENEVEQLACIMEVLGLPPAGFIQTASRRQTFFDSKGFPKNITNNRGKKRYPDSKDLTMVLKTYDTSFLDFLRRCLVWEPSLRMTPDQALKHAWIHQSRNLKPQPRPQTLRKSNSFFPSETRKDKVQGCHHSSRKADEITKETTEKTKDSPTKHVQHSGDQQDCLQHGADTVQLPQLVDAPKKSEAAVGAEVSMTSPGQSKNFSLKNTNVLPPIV

Mus musculus [22] = test: Toxicity in ip dosed Ncr nu/nu mouse xenografted with human SW620 cells harboring APC mutation assessed as reversible body weight loss measured on day 25; type: organism-based, SW-620; settings: in vivo
HCT-116 = test: Antitumor activity against human HCT116 cells harboring beta-catenin mutation xenografted in ip dosed Ncr nu/nu mouse administered as bolus dose for once in every week for 3 weeks; type: functional, organism-based
[23] = target: Death-associated protein kinase 3 (Homo sapiens) (UniProt O43293); test: Inhibition of Dapk3 (unknown origin) at 0.1 uM by quantitative PCR; outline: as §1
Sequence of Death-associated protein kinase 3 (Homo sapiens) (O43293 whole entry, looked up): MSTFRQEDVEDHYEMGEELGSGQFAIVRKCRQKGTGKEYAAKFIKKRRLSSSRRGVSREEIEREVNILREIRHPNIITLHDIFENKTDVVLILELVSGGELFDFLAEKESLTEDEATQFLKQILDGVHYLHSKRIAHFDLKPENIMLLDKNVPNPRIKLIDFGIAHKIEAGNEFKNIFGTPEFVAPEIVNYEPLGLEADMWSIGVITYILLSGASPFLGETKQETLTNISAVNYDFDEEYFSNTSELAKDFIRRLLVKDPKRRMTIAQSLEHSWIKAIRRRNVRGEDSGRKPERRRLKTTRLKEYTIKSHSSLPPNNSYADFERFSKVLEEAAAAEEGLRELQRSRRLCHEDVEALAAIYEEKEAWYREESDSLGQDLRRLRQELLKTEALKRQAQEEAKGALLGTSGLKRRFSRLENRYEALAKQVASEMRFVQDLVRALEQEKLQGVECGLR

[24] = target: Bone morphogenetic protein receptor type-1B (Homo sapiens) (UniProt O00238); test: Inhibition of BMPR1b (unknown origin) at 0.1 uM by quantitative PCR
[25] = target: Dual specificity tyrosine-phosphorylation-regulated kinase 1B (Homo sapiens) (UniProt Q9Y463); test: Inhibition of Dyrk1b (unknown origin) 0.1 uM by quantitative PCR; outline: as §1
Sequence of Dual specificity tyrosine-phosphorylation-regulated kinase 1B (Homo sapiens) (Q9Y463 whole entry, looked up): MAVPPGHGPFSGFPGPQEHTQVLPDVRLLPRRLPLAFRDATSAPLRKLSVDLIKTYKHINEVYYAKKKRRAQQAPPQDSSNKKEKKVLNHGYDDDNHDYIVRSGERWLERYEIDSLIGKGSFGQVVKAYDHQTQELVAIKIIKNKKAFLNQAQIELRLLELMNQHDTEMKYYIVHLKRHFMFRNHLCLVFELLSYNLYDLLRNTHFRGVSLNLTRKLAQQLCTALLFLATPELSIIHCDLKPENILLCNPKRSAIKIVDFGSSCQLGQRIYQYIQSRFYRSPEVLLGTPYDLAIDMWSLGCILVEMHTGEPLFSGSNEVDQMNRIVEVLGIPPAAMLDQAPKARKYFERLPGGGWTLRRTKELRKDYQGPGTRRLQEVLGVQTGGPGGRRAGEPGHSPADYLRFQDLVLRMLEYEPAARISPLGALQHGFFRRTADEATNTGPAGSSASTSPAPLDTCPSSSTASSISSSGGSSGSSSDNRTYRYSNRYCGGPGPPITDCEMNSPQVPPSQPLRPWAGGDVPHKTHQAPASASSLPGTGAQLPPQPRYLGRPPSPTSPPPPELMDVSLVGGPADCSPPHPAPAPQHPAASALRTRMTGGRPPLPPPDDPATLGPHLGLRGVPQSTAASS

Mus musculus [26] = test: In vivo inhibition of AKT phosphorylation in human SW620 cells xenografted in iv dosed Ncr nu/nu mouse after 48 hrs by Western blot analysis; type: functional, organism-based; settings: SW-620; outline: as §2
[27] = Antiproliferative activity against human SW620 cells after 72 hrs by alamar blue assay; type: functional; settings: SW-620, 72 h
Plasma = test: Drug uptake in Ncr nu/nu mouse plasma xenografted with human DLD1 cells at 10 mg/kg, iv measured up to 24 hrs; type: ADME, organism-based, DLD-1; settings: in vivo
Outline: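 Single 10 mg/kg IV dose in DLD-1 TOPflash xenograft mice; plasma drug concentration followed to 24 h.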

Mus musculus [28] = test: Toxicity in ip dosed Ncr nu/nu mouse xenografted with human HCT-116 cells harboring beta-catenin mutation assessed as reversible body weight loss measured on day 25; type: organism-based; settings: in vivo
[29] = target: Homeodomain-interacting protein kinase 2 (Homo sapiens) (UniProt Q9H2X6); settings: 0.1 uM
[30] = Antiproliferative activity against human DLD1 cells after 72 hrs by alamar blue assay; type: functional; settings: DLD-1, 72 h

fraction unbound at 10 µM [1]: 0.22
pIC50 [2]: 6.14
microsomal CLint [3]: < 4 µL/min/mg
hepatocyte CLint [4]: 15 µL/min/1e6 cells
solubility at 24 h [5]: > 1000 µM
Structure (SMILES): CC(=O)Nc1cc(Nc2cc(NC3CC3)n3ncc(C#N)c3n2)ccc1N(C)CCCN(C)C

fraction unbound at 10 µM [1]: 0.33
pIC50 [2]: 6.40
pIC50 (Casein kinase II): 8.40
pIC50 [6]: > 8.52
microsomal CLint [3]: < 3 µL/min/mg
hepatocyte CLint [4]: < 1 µL/min/1e6 cells
solubility at 24 h [5]: 825 µM (≈ 358 µg/mL)
Structure (SMILES): CC(=O)Nc1cc(Nc2cc(NC3CC3)n3ncc(C#N)c3n2)ccc1N(C)C[C@@H](C)N

fraction unbound at 10 µM [1]: 0.18
pIC50 [2]: 6.52
pIC50 (Casein kinase II): 8.30
pIC50 [6]: > 8.52
microsomal CLint [3]: 135 µL/min/mg
hepatocyte CLint [4]: > 300 µL/min/1e6 cells
solubility at 24 h [5]: 275 µM (≈ 135 µg/mL)
Structure (SMILES): CC(=O)Nc1cc(Nc2cc(NC3CC3)n3ncc(C#N)c3n2)ccc1N(C)CCN1CCOCC1

fraction unbound at 10 µM [1]: 0.02
pIC50 [2]: 6.12
solubility at 24 h [5]: 241 µM (≈ 119 µg/mL)
Structure (SMILES): CC(=O)Nc1cc(Nc2cc(NC3CC3)n3ncc(C#N)c3n2)ccc1N(C)CCN1CC(F)(F)C1

fraction unbound at 10 µM [1]: 0.39
inhibition [7]: > 50%
pIC50 [2]: 7.37
inhibition [17]: > 50%
inhibition [18]: > 50%
inhibition [19]: > 50%
inhibition [20]: > 50%
inhibition [21]: > 50%
inhibition [24]: 74%
microsomal CLint [3]: 7 µL/min/mg
hepatocyte CLint [4]: 8 µL/min/1e6 cells
inhibition [25]: > 50%
Drug uptake (Plasma): Not Active
inhibition [29]: > 50%
solubility at 24 h [5]: > 1000 µM
Structure (SMILES): CC(=O)Nc1cc(Nc2cc(NC3CC3)n3ncc(C#N)c3n2)ccc1N(C)CCN
TGI (SW-620): Dose-dependent effect
inhibition (L-Wnt3a): Dose-dependent effect
inhibition in vivo at 10 mg/kg (Mus musculus [8]): 40%
inhibition (Mus musculus [9]): Dose-dependent effect
inhibition [10]: > 50%
inhibition in vivo at 30 mg/kg [11]: 94%
pIC50 [12]: < 4.00
inhibition (Mus musculus [13]): Active
inhibition in vivo at 30 mg/kg [14]: 74%
GI50 [15]: 0.01 µM
Activity (Mus musculus [16]): 6.8%
Activity (Mus musculus [22]): Dose-dependent effect
TGI (HCT-116): Dose-dependent effect
inhibition [23]: > 50%
inhibition (Mus musculus [26]): Dose-dependent effect
GI50 [27]: 0.005 µM
Activity (Mus musculus [28]): Dose-dependent effect
GI50 [30]: 0.05 µM

More lines, now with the values behind:

Structure (SMILES): CC(=O)Nc1cc(Nc2cc(NC3CC3)n3ncc(C#N)c3n2)ccc1N1CCC[C@@H](N)C1
fraction unbound at 10 µM [1]: 0.2
pIC50 [2]: 6.19
microsomal CLint [3]: < 3 µL/min/mg
hepatocyte CLint [4]: < 1 µL/min/1e6 cells
solubility at 24 h [5]: > 1000 µM

Structure (SMILES): CC(=O)Nc1cc(Nc2cc(NC3CC3)n3ncc(C#N)c3n2)ccc1N1CC[C@@H](N)C1
fraction unbound at 10 µM [1]: 0.32
pIC50 [2]: 6.02
pIC50 (Casein kinase II): 7.15
pIC50 [6]: > 8.52
microsomal CLint [3]: < 3 µL/min/mg
hepatocyte CLint [4]: 2.5 µL/min/1e6 cells
solubility at 24 h [5]: 812 µM (≈ 350 µg/mL)

Structure (SMILES): CCN(CC)CCN(C)c1ccc(Nc2cc(NC3CC3)n3ncc(C#N)c3n2)cc1NC(C)=O
fraction unbound at 10 µM [1]: 0.23
pIC50 [2]: 6.41
microsomal CLint [3]: 44 µL/min/mg
hepatocyte CLint [4]: 27 µL/min/1e6 cells
solubility at 24 h [5]: > 1000 µM

Structure (SMILES): CCN(CCN)c1ccc(Nc2cc(NC3CC3)n3ncc(C#N)c3n2)cc1NC(C)=O
fraction unbound at 10 µM [1]: 0.3
pIC50 [2]: 7.49
pIC50 [6]: > 8.52
microsomal CLint [3]: 5 µL/min/mg
hepatocyte CLint [4]: 2 µL/min/1e6 cells
solubility at 24 h [5]: > 1000 µM

— ChEMBL document CHEMBL3808365, “Potent and Selective CK2 Kinase Inhibitors with Effects on Wnt Pathway Signaling in Vivo” (ACS Med Chem Lett, 2016)
